{
  "source": "ChEMBL document CHEMBL4339251",
  "about": "“Prenylated Bibenzyls from the Chinese Liverwort Radula constricta and Their Mitochondria-Derived Paraptotic Cytotoxic Activities” (J Nat Prod, 2019)",
  "key": {"[1]": {"tested_on": "NCI-H1299", "assay": "Induction of apoptosis in human NCI-H1299 cells assessed as necrotic cells at 20 uM by annexinV-FITC and propidium iodide staining based flow cytometric analysis (reference value: 3.17%)", "type": "functional"}, "[2]": {"tested_on": "NCI-H1299", "assay": "Induction of cytoplasmic vacuolization in human NCI-H1299 cells at 10 uM measured within 3 hrs by optical microscopy", "type": "functional, cell-based", "procedure,_shortened": "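Morphology. A549 or NCI-H1299 cells were treated at 10 μM and vacuole formation was followed by optical microscopy at the indicated times.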"}, "[3]": {"tested_on": "A549", "assay": "Induction of apoptosis in human A549 cells assessed as late apoptotic cells at 10 uM by annexinV-FITC and propidium iodide staining based flow cytometric analysis (reference value: 3.14%)", "type": "functional"}, "[4]": {"tested_on": "NCI-H1299", "assay": "Cytotoxicity in human NCI-H1299 cells assessed as reduction in cell viability incubated for 48 hrs by MTT assay", "type": "functional, cell-based", "settings": "NCI-H1299, 48 h", "procedure,_shortened": "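MTT viability. U251 and NCI-H1299 were grown in DMEM, the other lines in RPMI 1640, each with 10% FBS, penicillin and streptomycin, at 37 °C in 5% CO2. Cells were seeded in 96-well plates overnight and exposed to a range of concentrations. MTT (5 mg/mL) was added for 4 h, formazan was dissolved in DMSO and absorbance read at 570 nm. Three independent experiments.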"}, "[5]": {"tested_on": "A549", "assay": "Induction of ROS generation in human A549 cells after 1 hr by DCFH-DA staining based flow cytometry relative to untreated control", "type": "functional", "procedure,_shortened": "(§1)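 ROS by flow cytometry. Cells were exposed for the indicated times, then stained with DCFH-DA (10 μM). DCF mean fluorescence intensity was compared with untreated control. Mean ± SD, n = 3.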"}, "[6]": {"tested_on": "NCI-H1299", "assay": "Induction of mitochondria-derived paraptosis in human NCI-H1299 cells assessed as formation of fluorescent vacuoles after 3 hrs by Mito-Tracker staining based fluorescence microscopy", "type": "functional, cell-based", "procedure,_shortened": "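Live-cell imaging. Treated cells on coverslips were stained with Mito-Tracker Red (100 nM) at 37 °C for 30 min, washed three times with PBS and stained with Hoechst 33342 (10 μg/mL) for 15 min. Images were taken by confocal or fluorescence microscopy at the indicated times.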"}, "[7]": {"tested_on": "A549", "assay": "Induction of cytoplasmic vacuolization in human A549 cells", "type": "functional, cell-based"}, "[8]": {"tested_on": "NCI-H1299", "assay": "Induction of apoptosis in human NCI-H1299 cells assessed as late apoptotic cells at 20 uM by annexinV-FITC and propidium iodide staining based flow cytometric analysis (reference value: 3.29%)", "type": "functional"}, "[9]": {"tested_on": "NCI-H1299", "assay": "Induction of apoptosis in human NCI-H1299 cells assessed as necrotic cells at 10 uM by annexinV-FITC and propidium iodide staining based flow cytometric analysis (reference value: 3.17%)", "type": "functional"}, "[10]": {"tested_on": "A549", "assay": "Induction of cytoplasmic vacuolization in human A549 cells at 10 uM treated for 3 hrs after pre-treatment with pan-caspase inhibitor Z-VAD-FMK for 1 hr by optical microscopy", "type": "functional, cell-based", "procedure,_shortened": "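Caspase-inhibitor morphology. Cells were treated with DMSO, 20 μM Z-VAD-FMK, 10 μM compound, or the combinations for 3 h, then imaged by optical microscopy.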"}, "[11]": {"tested_on": "NCI-H1299", "assay": "Induction of apoptosis in human NCI-H1299 cells assessed as induction of PARP cleavage at 2.5 to 10 uM incubated for 24 hrs by Western blot analysis", "type": "functional, cell-based", "procedure,_shortened": "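Western blot. Cells were cultured overnight in six-well plates, then exposed to various concentrations for 24 h before immunoblotting.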"}, "[12]": {"tested_on": "A549", "assay": "Induction of apoptosis in human A549 cells assessed as early apoptotic cells at 20 uM by annexinV-FITC and propidium iodide staining based flow cytometric analysis (reference value: 1.47%)", "type": "functional"}, "[13]": {"tested_on": "A549", "assay": "Induction of apoptosis in human A549 cells assessed as necrotic cells at 20 uM by annexinV-FITC and propidium iodide staining based flow cytometric analysis (reference value: 1.44%)", "type": "functional"}, "[14]": {"tested_on": "NCI-H1299", "assay": "Induction of mitochondria dysfunction in human NCI-H1299 cells assessed as mitochondrial membrane potential incubated for 1 hr by JC-1 dye based flow cytometry relative to 0 hrs control", "type": "functional", "procedure,_shortened": "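Membrane potential. After treatment for the indicated times, ΔΨm was measured by JC-1 (5 μg/mL) staining and flow cytometry, relative to the 0 h control. Mean ± SD, n = 3.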"}, "[15]": {"tested_on": "A549", "assay": "Induction of ROS generation in human A549 cells by DCFH-DA staining based flow cytometry", "type": "functional, cell-based", "settings": "TDE = time-dependent effect", "procedure,_shortened": "as §1"}, "[16]": {"tested_on": "NCI-H1299", "assay": "Induction of apoptosis in human NCI-H1299 cells assessed as late apoptotic cells at 10 uM by annexinV-FITC and propidium iodide staining based flow cytometric analysis (reference value: 3.29%)", "type": "functional"}, "[17]": {"tested_on": "A549", "assay": "Induction of apoptosis in human A549 cells assessed as necrotic cells at 10 uM by annexinV-FITC and propidium iodide staining based flow cytometric analysis (reference value: 1.44%)", "type": "functional"}},
  "note": "Activity calls are given as the source filed them. No cut-off for these calls is given here.",
  "data": [
    {"smiles": "COC(=O)c1c(CCc2ccccc2)cc(O)c(CC=C(C)C)c1O", "values": [
      {"measurement": "Activity", "setting": "[1]", "value": 3.49, "unit": "%"},
      {"measurement": "Activity", "setting": "[2]", "value": "Active"},
      {"measurement": "Activity", "setting": "[3]", "value": 3.39, "unit": "%"},
      {"measurement": "IC50", "setting": "[4]", "value": 5.1, "unit": "µM"},
      {"measurement": "fold change (FC)", "setting": "[5]", "value": 20},
      {"measurement": "Activity", "setting": "[6]", "value": "Active"},
      {"measurement": "Activity", "setting": "[7]", "value": "Active"},
      {"measurement": "Activity", "setting": "[8]", "value": 2.95, "unit": "%"},
      {"measurement": "Activity", "setting": "[9]", "value": 3.75, "unit": "%"},
      {"measurement": "Activity", "setting": "[10]", "value": "Active"},
      {"measurement": "Activity", "setting": "[11]", "value": "inactive"},
      {"measurement": "Activity", "setting": "[12]", "value": 2.44, "unit": "%"},
      {"measurement": "Activity", "setting": "[13]", "value": 1.73, "unit": "%"},
      {"measurement": "Activity", "setting": "[14]", "value": 25, "unit": "%"},
      {"measurement": "Activity", "setting": "[15]", "value": "Tde"},
      {"measurement": "Activity", "setting": "[16]", "value": 3.36, "unit": "%"},
      {"measurement": "Activity", "setting": "[17]", "value": 2.02, "unit": "%"}
    ]}
  ]
}
